Ends that are not written are not given here.
Assays:
CD47 = CD47 (Homo sapiens, UniProt Q08722); assay: SPRi analysis of the binding between RT and CD47
red blood cells = assay: Hemolysis assay; format: cell-based, mouse; conditions: 2% (v/v) RBC in PBS, 37 °C, 1 h; absorbance 540 nm; water / PBS controls
Outline: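 Red cells were exposed to the test peptide across a concentration range, and separately to peptide–quantum dot co-assemblies (peptide fixed at 1 mg mL−1, QD level varied). Supernatants were scanned by UV-vis spectroscopy to derive hemolysis rates. Means ± s.d., n = 3; one-way ANOVA with Tukey post hoc test.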

Sequence of CD47 (Q08722 19-323, species assumed): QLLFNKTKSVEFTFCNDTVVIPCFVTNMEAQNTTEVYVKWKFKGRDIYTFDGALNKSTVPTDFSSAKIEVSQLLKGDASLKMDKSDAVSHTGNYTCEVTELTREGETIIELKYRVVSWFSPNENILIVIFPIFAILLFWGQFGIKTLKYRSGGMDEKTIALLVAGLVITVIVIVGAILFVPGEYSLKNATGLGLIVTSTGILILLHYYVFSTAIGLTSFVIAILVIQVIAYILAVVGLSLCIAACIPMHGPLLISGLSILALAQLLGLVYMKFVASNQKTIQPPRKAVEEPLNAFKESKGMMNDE

HFEYWEERHKKLVFF [RT]
Kd (CD47): 318 nM | hemolytic effect (red blood cells): almost no hemolytic effect
